Assay results as given in ChEMBL document CHEMBL5042553 (J Med Chem, 2022).
Activity calls are given as the source filed them. No cut-off for these calls is given here.

Key:
[1] = target: T1, von Hippel-Lindau disease tumor suppressor/Histone deacetylase 3 (Homo sapiens, UniProt O15379+P40337); assay: Protac activity at VHL/HDAC3 in human HCT-116 cells assessed as induction of HDAC3 degradation at 10 uM measured upto 24 hrs by Western blot analysis; type: cell-based; settings: time hrs <=24
Summary of the method: (§1)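 HCT116 cells (37 °C, 5% CO₂) seeded for 24 h, then given DMSO or PROTAC (0.01–10 μM) in fresh medium for 2–48 h. Lysates made in Tris/NaCl/NP-40/Triton X-100 buffer with protease inhibitor; histones acid-extracted with 0.4 N H₂SO₄. 30 μg protein or 10 μL histone extract per lane run on 4–12% bis-Tris gels. Quantitative western blotting used IR-dye secondaries and band densitometry, referenced to DMSO; two independent biological replicates.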
Target sequence in this assay (O15379 whole entry, looked up): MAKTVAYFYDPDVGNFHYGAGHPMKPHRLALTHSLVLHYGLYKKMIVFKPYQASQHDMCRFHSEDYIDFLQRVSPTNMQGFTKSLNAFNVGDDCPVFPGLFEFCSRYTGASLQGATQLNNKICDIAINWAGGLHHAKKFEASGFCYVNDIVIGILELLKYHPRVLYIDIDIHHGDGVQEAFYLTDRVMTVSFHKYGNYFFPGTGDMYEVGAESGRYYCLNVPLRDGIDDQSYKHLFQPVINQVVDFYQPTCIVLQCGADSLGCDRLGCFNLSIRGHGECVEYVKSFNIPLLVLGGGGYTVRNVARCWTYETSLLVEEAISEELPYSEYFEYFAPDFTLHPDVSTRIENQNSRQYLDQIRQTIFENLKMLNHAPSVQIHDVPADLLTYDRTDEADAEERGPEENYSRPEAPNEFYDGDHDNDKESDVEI
Target sequence in this assay (P40337 whole entry, looked up): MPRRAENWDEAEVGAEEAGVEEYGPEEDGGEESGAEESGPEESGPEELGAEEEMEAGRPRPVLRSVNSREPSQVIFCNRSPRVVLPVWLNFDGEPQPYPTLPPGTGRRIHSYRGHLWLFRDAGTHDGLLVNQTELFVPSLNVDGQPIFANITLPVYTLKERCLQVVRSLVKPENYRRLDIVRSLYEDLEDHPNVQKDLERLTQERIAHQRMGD

[2] = target: T2, von Hippel-Lindau disease tumor suppressor/Histone deacetylase 1 (Homo sapiens, UniProt Q13547+P40337); assay: Protac activity at VHL/HDAC1 in human HCT-116 cells assessed as induction of HDAC1 degradation at 1 uM incubated for 24 hrs by Western blot analysis; type: cell-based; summary of the method: as §1
Target sequence in this assay (P40337 whole entry, looked up): as above
Target sequence in this assay (Q13547 whole entry, looked up): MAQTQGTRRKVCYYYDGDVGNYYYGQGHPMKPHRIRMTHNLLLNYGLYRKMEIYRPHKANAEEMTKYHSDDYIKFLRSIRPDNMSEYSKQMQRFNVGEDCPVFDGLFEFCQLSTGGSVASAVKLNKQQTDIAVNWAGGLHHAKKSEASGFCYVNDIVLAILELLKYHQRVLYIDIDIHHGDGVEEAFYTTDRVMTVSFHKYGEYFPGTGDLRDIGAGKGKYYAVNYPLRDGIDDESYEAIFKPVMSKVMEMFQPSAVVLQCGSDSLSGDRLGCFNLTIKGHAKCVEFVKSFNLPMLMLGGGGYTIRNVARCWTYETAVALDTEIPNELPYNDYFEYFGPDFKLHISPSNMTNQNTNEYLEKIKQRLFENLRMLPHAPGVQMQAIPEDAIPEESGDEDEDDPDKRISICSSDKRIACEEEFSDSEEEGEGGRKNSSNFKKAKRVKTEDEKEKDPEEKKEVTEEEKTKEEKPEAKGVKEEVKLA

HCT-116 [3] = assay: Induction of apoptosis in HCT-116 cells assessed as accumulation of cells in Sub-G1 phase at 10 uM measured after 48 hrs by flow cytometry analysis; settings: Homo sapiens
[4] = target: T2, von Hippel-Lindau disease tumor suppressor/Histone deacetylase 1; assay: Protac activity at VHL/HDAC1 in human HCT-116 cells assessed as induction of HDAC1 degradation at 1 uM measured upto 48 hrs by Western blot analysis; type: cell-based; settings: time hrs <=48; summary of the method: as §1
Target sequence in this assay (P40337 whole entry, looked up): as the sequence (P40337 whole entry, looked up) above
Target sequence in this assay (Q13547 whole entry, looked up): as the sequence (Q13547 whole entry, looked up) above

[5] = target: T3, von Hippel-Lindau disease tumor suppressor/Histone deacetylase 2 (Homo sapiens) (UniProt Q92769+P40337); assay: Protac activity at VHL/HDAC2 in human HCT-116 cells assessed as induction of HDAC2 degradation at 10 uM measured after 4 hrs by Western blot analysis; type: cell-based; summary of the method: as §1
HCT-116 [6] = assay: Induction of apoptosis in human HCT-116 cells assessed as accumulation of cells in Sub-G1 phase at 10 uM measured after 24 hrs by flow cytometry analysis
[7] = target: T3, von Hippel-Lindau disease tumor suppressor/Histone deacetylase 2 (Homo sapiens); assay: Protac activity at VHL/HDAC2 in human HCT-116 cells assessed as fold increase in H3K56ac at 10 uM measured after 8 hrs by Western blot analysis relative to control; type: cell-based; summary of the method: as §1
[8] = target: T2, von Hippel-Lindau disease tumor suppressor/Histone deacetylase 1; assay: Protac activity at VHL/HDAC1 in human HCT-116 cells assessed as induction of HDAC1 degradation at 10 uM measured after 4 hrs by Western blot analysis; type: cell-based; summary of the method: as §1
Target sequence in this assay (P40337 whole entry, looked up): as the sequence (P40337 whole entry, looked up) above
Target sequence in this assay (Q13547 whole entry, looked up): as the sequence (Q13547 whole entry, looked up) above

[9] = target: T2, von Hippel-Lindau disease tumor suppressor/Histone deacetylase 1; assay: Protac activity at VHL/HDAC1 in human HCT-116 cells assessed as reduction in LSD1 level measured after 48 hrs by Western blot analysis; design: scale not given: the % may be the effect or the level left
Target sequence in this assay (P40337 whole entry, looked up): as the sequence (P40337 whole entry, looked up) above
Target sequence in this assay (Q13547 whole entry, looked up): as the sequence (Q13547 whole entry, looked up) above

[10] = target: T1, von Hippel-Lindau disease tumor suppressor/Histone deacetylase 3; assay: Protac activity at VHL/HDAC3 in human HCT-116 cells assessed as induction of HDAC3 degradation at 1 uM measured after 4 hrs by Western blot analysis; type: cell-based; summary of the method: as §1
Target sequence in this assay (O15379 whole entry, looked up): as the sequence (O15379 whole entry, looked up) above
Target sequence in this assay (P40337 whole entry, looked up): as the sequence (P40337 whole entry, looked up) above

[11] = target: T1, von Hippel-Lindau disease tumor suppressor/Histone deacetylase 3; assay: Protac activity at VHL/HDAC3 in human HCT-116 cells assessed as induction of HDAC3 degradation at 10 uM measured after 36 to 48 hrs by Western blot analysis; type: cell-based; settings: time 36-48 hrs; summary of the method: as §1
Target sequence in this assay (O15379 whole entry, looked up): as the sequence (O15379 whole entry, looked up) above
Target sequence in this assay (P40337 whole entry, looked up): as the sequence (P40337 whole entry, looked up) above

[12] = target: T3, von Hippel-Lindau disease tumor suppressor/Histone deacetylase 2 (Homo sapiens); assay: Protac activity at VHL/HDAC2 in human HCT-116 cells assessed as induction of HDAC2 degradation at 1 uM measured upto 48 hrs by Western blot analysis; type: cell-based; settings: time hrs <=48; summary of the method: as §1
[13] = target: T1, von Hippel-Lindau disease tumor suppressor/Histone deacetylase 3; assay: Protac activity at VHL/HDAC3 in human HCT-116 cells assessed as induction of HDAC3 degradation at 1 uM measured after 15 hrs by Western blot analysis; type: cell-based; summary of the method: as §1
Target sequence in this assay (O15379 whole entry, looked up): as the sequence (O15379 whole entry, looked up) above
Target sequence in this assay (P40337 whole entry, looked up): as the sequence (P40337 whole entry, looked up) above

[14] = target: T2, von Hippel-Lindau disease tumor suppressor/Histone deacetylase 1; assay: Protac activity at VHL/HDAC1 in human HCT-116 cells assessed as fold increase in H3K56ac at 10 uM measured after 8 hrs by Western blot analysis relative to control; type: cell-based; summary of the method: as §1
Target sequence in this assay (P40337 whole entry, looked up): as above
Target sequence in this assay (Q13547 whole entry, looked up): as the sequence (Q13547 whole entry, looked up) above

[15] = target: T3, von Hippel-Lindau disease tumor suppressor/Histone deacetylase 2 (Homo sapiens); assay: Protac activity at VHL/HDAC2 in human HCT-116 cells assessed as reduction in LSD1 level measured after 48 hrs by Western blot analysis; design: scale not given: the % may be the effect or the level left
[16] = target: T1, von Hippel-Lindau disease tumor suppressor/Histone deacetylase 3; assay: Protac activity at VHL/HDAC3 in human HCT-116 cells assessed as induction of HDAC3 degradation at 10 uM incubated for 24 hrs by Western blot analysis; type: cell-based; summary of the method: as §1
Target sequence in this assay (O15379 whole entry, looked up): as the sequence (O15379 whole entry, looked up) above
Target sequence in this assay (P40337 whole entry, looked up): as the sequence (P40337 whole entry, looked up) above

[17] = target: T1, von Hippel-Lindau disease tumor suppressor/Histone deacetylase 3; assay: Protac activity at VHL/HDAC3 in human HCT-116 cells assessed as induction of HDAC3 degradation at 1 to 10 uM incubated for 24 hrs by Western blot analysis; type: cell-based; settings: dose 1-10 µM; summary of the method: as §1
Target sequence in this assay (O15379 whole entry, looked up): as the sequence (O15379 whole entry, looked up) above
Target sequence in this assay (P40337 whole entry, looked up): as the sequence (P40337 whole entry, looked up) above

[18] = target: T2, von Hippel-Lindau disease tumor suppressor/Histone deacetylase 1; assay: Protac activity at VHL/HDAC1 in human HCT-116 cells assessed as induction of HDAC1 degradation at 1 to 10 uM incubated for 24 hrs by Western blot analysis; type: cell-based; settings: dose 1-10 µM; summary of the method: as §1
Target sequence in this assay (P40337 whole entry, looked up): as above
Target sequence in this assay (Q13547 whole entry, looked up): as the sequence (Q13547 whole entry, looked up) above

[19] = target: T3, von Hippel-Lindau disease tumor suppressor/Histone deacetylase 2 (Homo sapiens); assay: Protac activity at VHL/HDAC2 in human HCT-116 cells assessed as induction of HDAC2 degradation at 1 to 10 uM incubated for 24 hrs by Western blot analysis; type: cell-based; settings: dose 1-10 µM; summary of the method: as §1
[20] = Inhibition of HDAC2-CoREST-LSD1 (unknown origin) using Boc- (Ac)Lys-AMC as substrate preincubated for 1 hr followed by substrate addition and measured after 1 hr by fluorescent assay; design: species or system Homo sapiens
HCT-116 [21] = assay: Cytotoxicity against human HCT-116 cells assessed as reduction in cell viability measured after 48 hrs by cell-titer glo assay; type: functional, cell-based
[22] = target: T1, von Hippel-Lindau disease tumor suppressor/Histone deacetylase 3; assay: Protac activity at VHL/HDAC3 in human HCT-116 cells assessed as induction of HDAC3 degradation incubated for 24 hrs by Western blot analysis; type: cell-based
Target sequence in this assay (O15379 whole entry): as the sequence (O15379 whole entry, looked up) above
Target sequence in this assay (P40337 whole entry): as the sequence (P40337 whole entry, looked up) above

[23] = target: T2, von Hippel-Lindau disease tumor suppressor/Histone deacetylase 1; assay: Protac activity at VHL/HDAC1 in human HCT-116 cells assessed as induction of HDAC1 degradation incubated for 24 hrs by Western blot analysis; type: cell-based
Target sequence in this assay (Q13547 whole entry): as the sequence (Q13547 whole entry, looked up) above
Target sequence in this assay (P40337 whole entry): as the sequence (P40337 whole entry, looked up) above

[24] = Inhibition of HDAC1-CoREST-LSD1 (unknown origin) using Boc- (Ac)Lys-AMC as substrate preincubated for 1 hr followed by substrate addition and measured after 1 hr by fluorescent assay; design: species or system Homo sapiens
[25] = Inhibition of HDAC3-SMRT (unknown origin) using Boc- (Ac)Lys-AMC as substrate preincubated for 1 hr followed by substrate addition and measured after 1 hr by fluorescent assay; design: species or system Homo sapiens

T3 sequence (P40337 whole entry, looked up): as above
T3 sequence (Q92769 whole entry, looked up): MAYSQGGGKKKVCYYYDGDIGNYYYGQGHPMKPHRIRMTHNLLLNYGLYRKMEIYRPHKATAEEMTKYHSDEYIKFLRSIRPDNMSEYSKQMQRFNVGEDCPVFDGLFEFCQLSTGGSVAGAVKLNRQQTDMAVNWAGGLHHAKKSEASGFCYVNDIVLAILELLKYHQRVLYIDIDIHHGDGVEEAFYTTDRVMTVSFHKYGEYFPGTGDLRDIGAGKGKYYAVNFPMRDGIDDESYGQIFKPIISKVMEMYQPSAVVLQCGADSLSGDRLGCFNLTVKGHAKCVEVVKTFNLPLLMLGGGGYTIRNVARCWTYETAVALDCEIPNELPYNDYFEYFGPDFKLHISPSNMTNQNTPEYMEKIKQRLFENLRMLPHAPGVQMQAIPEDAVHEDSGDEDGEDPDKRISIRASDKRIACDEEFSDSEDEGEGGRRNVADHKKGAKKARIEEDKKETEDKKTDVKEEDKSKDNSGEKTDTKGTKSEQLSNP

Structure (SMILES): Cc1ncsc1-c1ccc(CNC(=O)[C@@H]2C[C@@H](O)CN2C(=O)[C@@H](NC(=O)COCCCCCCCCCOCC(=O)Nc2ccc(C(=O)Nc3ccccc3N)cc2)C(C)(C)C)cc1
- Activity [1]: inactive
- Activity [2]: Active
- Activity (HCT-116 [3]): Active
- Activity [4]: Active
- Activity [5]: Active
- Activity (HCT-116 [6]): Active
- fold change (FC) [7]: 2
- Activity [8]: Active
- Activity [9]: 40%
- Activity [10]: Active
- Activity [11]: 50%
- Activity [12]: Active
- Activity [13]: Active
- fold change (FC) [14]: 2
- Activity [15]: 40%

Structure (SMILES): Cc1ncsc1-c1ccc(CNC(=O)[C@@H]2C[C@@H](O)CN2C(=O)C(NC(=O)COCCOCCOCC(=O)Nc2ccc(C(=O)Nc3ccc(F)cc3N)cc2)C(C)(C)C)cc1 (single isomer, unassigned)
- Activity [16]: Active

Structure (SMILES): Cc1ncsc1-c1ccc(CNC(=O)[C@@H]2C[C@@H](O)CN2C(=O)[C@@H](NC(=O)COCCOCCOCC(=O)Nc2ccc(C(=O)Nc3ccccc3N)cc2)C(C)(C)C)cc1
- Activity [17]: inactive
- Activity [18]: inactive
- Activity [19]: inactive

Structure (SMILES): Cc1ncsc1-c1ccc(CNC(=O)[C@@H]2C[C@@H](O)CN2C(=O)C(NC(=O)CCCCCCCCCCC(=O)Nc2ccc(C(=O)Nc3ccc(F)cc3N)cc2)C(C)(C)C)cc1 (single isomer, unassigned)
- Activity [17]: Active

Structure (SMILES): CC(=O)NC(C(=O)N1C[C@H](O)C[C@H]1C(=O)NCc1ccc(-c2scnc2C)cc1OCCCCNC(=O)CCCCC(=O)Nc1ccc(C(=O)Nc2ccccc2N)cc1)C(C)(C)C (single isomer, unassigned)
- Activity [18]: Active

Structure (SMILES): Cc1ncsc1-c1ccc(CNC(=O)[C@@H]2C[C@@H](O)CN2C(=O)[C@@H](NC(=O)COCCCCCCOCC(=O)Nc2ccc(C(=O)Nc3ccccc3N)cc2)C(C)(C)C)cc1
- Activity [2]: inactive

Structure (SMILES): CC(=O)NC(C(=O)N1C[C@H](O)C[C@H]1C(=O)NCc1ccc(-c2scnc2C)cc1OCCCCCCCCCCCC(=O)Nc1ccc(C(=O)Nc2ccccc2N)cc1)C(C)(C)C (single isomer, unassigned)
- IC50 [20]: 3.46 µM
- Activity (HCT-116 [21]): inactive
- DC50 [22]: 1.38 µM
- DC50 [23]: 3.51 µM
- IC50 [24]: 1.51 µM
- IC50 [25]: 3.81 µM

Structure (SMILES): Cc1ncsc1-c1ccc(CNC(=O)[C@@H]2CC(O)CN2C(=O)[C@@H](NC(=O)COCCOCCOCCOCC(=O)Nc2ccc(C(=O)Nc3ccccc3N)cc2)C(C)(C)C)cc1 (single isomer, unassigned)
- Activity [17]: inactive
- Activity [18]: inactive
- Activity [19]: inactive

Structure (SMILES): Cc1ncsc1-c1ccc(CNC(=O)[C@@H]2C[C@@H](O)CN2C(=O)[C@@H](NC(=O)COCCCCCCCCCOCC(=O)Nc2ccc(C(=O)Nc3ccc(F)cc3N)cc2)C(C)(C)C)cc1
- Activity [2]: Active

Structure (SMILES): Cc1ncsc1-c1ccc(CNC(=O)[C@@H]2C[C@@H](O)CN2C(=O)[C@@H](NC(=O)COCCOCC(=O)Nc2ccc(C(=O)Nc3ccccc3N)cc2)C(C)(C)C)cc1
- Activity [17]: inactive
- Activity [18]: inactive
- Activity [19]: inactive

Structure (SMILES): Cc1ncsc1-c1ccc(CNC(=O)[C@@H]2C[C@@H](O)CN2C(=O)[C@@H](NC(=O)CCCN2CCN(CCCC(=O)Nc3ccc(C(=O)Nc4ccccc4N)cc3)CC2)C(C)(C)C)cc1
- Activity [17]: inactive
- Activity [18]: inactive
- Activity [19]: inactive

Structure (SMILES): Cc1ncsc1-c1ccc(CNC(=O)[C@@H]2C[C@@H](O)CN2C(=O)[C@@H](NC(=O)CCCCCCCCCCCCC(=O)Nc2ccc(C(=O)Nc3ccccc3N)cc2)C(C)(C)C)cc1
- Activity [18]: Active
- Activity [19]: Active

Structure (SMILES): Cc1ncsc1-c1ccc(CNC(=O)[C@@H]2C[C@@H](O)CN2C(=O)[C@@H](NC(=O)CCCCCCCC(=O)Nc2ccc(C(=O)Nc3ccccc3N)cc2)C(C)(C)C)cc1
- Activity [17]: inactive
- Activity [18]: Active
- Activity [19]: Active

Structure (SMILES): Cc1ncsc1-c1ccc(CNC(=O)[C@@H]2C[C@@H](O)CN2C(=O)[C@@H](NC(=O)CCCCCCCCCC(=O)Nc2ccc(C(=O)Nc3ccccc3N)cc2)C(C)(C)C)cc1
- Activity [17]: inactive
- Activity [18]: Active
- Activity [19]: Active

Structure (SMILES): Cc1ncsc1-c1ccc(CNC(=O)[C@@H]2C[C@@H](O)CN2C(=O)[C@@H](NC(=O)CCCCCCCCCCC(=O)Nc2ccc(C(=O)Nc3ccccc3N)cc2)C(C)(C)C)cc1
- Activity [16]: Active

Structure (SMILES): Cc1ncsc1-c1ccc(CNC(=O)[C@@H]2C[C@@H](O)CN2C(=O)[C@@H](NC(=O)CCCCCCCCC(=O)Nc2ccc(C(=O)Nc3ccccc3N)cc2)C(C)(C)C)cc1
- Activity [17]: inactive
- Activity [18]: Active
- Activity [19]: Active

Structure (SMILES): Cc1ncsc1-c1ccc(CNC(=O)[C@@H]2C[C@@H](O)CN2C(=O)[C@@H](NC(=O)CCCCCCCC(=O)Nc2ccc(C(=O)Nc3cc(-c4cccs4)ccc3N)cc2)C(C)(C)C)cc1
- Activity [18]: inactive
- Activity [19]: inactive

Structure (SMILES): Cc1ncsc1-c1ccc(CNC(=O)[C@@H]2C[C@@H](O)CN2C(=O)[C@@H](NC(=O)COCCOCCOCC(=O)Nc2ccc(C(=O)Nc3cc(-c4cccs4)ccc3N)cc2)C(C)(C)C)cc1
- Activity [18]: inactive
- Activity [19]: inactive

Structure (SMILES): CC(=O)NC(C(=O)N1C[C@H](O)C[C@H]1C(=O)NCc1ccc(-c2scnc2C)cc1OCCCCNC(=O)CCCCCCCC(=O)Nc1ccc(C(=O)Nc2ccccc2N)cc1)C(C)(C)C (single isomer, unassigned)
- Activity [18]: Active

Structure (SMILES): Cc1ncsc1-c1ccc(CNC(=O)[C@@H]2C[C@@H](O)CN2C(=O)[C@@H](NC(=O)CCCCCCCCCCC(=O)Nc2ccc(C(=O)Nc3cc(-c4cccs4)ccc3N)cc2)C(C)(C)C)cc1
- Activity [18]: inactive
- Activity [19]: inactive
